# Assay outcomes deposited in PubChem BioAssay by several laboratories.
# Only some compounds are listed: those with a hit (about 4.5% of all), similar ones and a draw of the others.
# APP 5'UTR act: activators of APP 5'UTR luciferase reporter, primary screen, SH-SY5Y cells | SH-SY5Y APP 5'UTR luciferase reporter, luminescence; zero percent = DMSO vehicle wells | activation, % at 2 µM | 1% of 190,000 active;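 active = activation above a set limit, based on mean plus 3 SD of controls, cut at about 140% in these data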
# NF-kB neuron act: activators of NF-kB expression in neurons, primary screen, cell-based, HTS. human neuronal cells, NF-kB reporter expression; active compounds read high. fold change at 12.5 µM. 1.6% of 190,000 active. AID 1239, 2008; in the data active = fold change above about 3.3
# STAT1 activator: STAT1 signaling activators, primary screen, cell-based, HTS, luciferase reporter; NIH 3T3 STAT1-luciferase reporter, IFN-gamma, luminescence; 100% = IFN-gamma alone, no compound; activation (% of control), % at 5.5 µM; 2.6% of 200,000 active;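 active = activation above the screen-wide mean activation plus 3 SD, cut at about 130% in these data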;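 note: raw ratio to IFN-gamma control signal so 100% means no change and 0% no light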
# PERK inhibitor: block of dimerizer-induced PERK translation repression, primary screen, PERK inhibitor project, CHO PERK-DD cells, SEAP luminescence, HTS; Eukaryotic translation initiation factor 2-alpha kinase 3 (Homo sapiens), Q9NZJ5; CHO PERK-DD fusion, SEAP luminescence translation reporter; inhibition, % at 5.6 µM; 0.17% of 220,000 active;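 active = inhibition above the mean inhibition of all tested compounds plus 3 SD, set separately per screening campaign, cut at about 2.9% in these data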;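 note: PERK kinase domain activated by AP20187 dimerizer at 100 nM; 0% = DMSO with dimerizer and 100% = rapamycin at 8.4 µM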
# AHR activator: AHR activators, primary screen, cell-based, luminescence, luciferase reporter, human; Aryl hydrocarbon receptor (Homo sapiens), P35869; AHR-responsive luciferase reporter cells; activation, % at 5 µM; 2.5% of 320,000 active; AID 2796, 2010; in the data active = activation above about 47%;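 note: 0% = vehicle wells and 100% = reference agonist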
# MDM2 E3 inh: MDM2-luciferase reporter signal enhancers, primary screen, MDM2 E3 ligase inhibitor project, cell-based, luminescence, 1536-well; cell-based MDM2 ubiquitination luciferase reporter, 2 h; 0 = plate control, 100 = twice control, blank-subtracted; AID 1230, 2008; signal enhancement, % at 5 µM; E3 ubiquitin-protein ligase Mdm2 (Homo sapiens), Q00987; 0.11% of 210,000 active;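 active = signal enhancement of 30% or more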;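 note: luminescence tracks abundance of the self-degrading MDM2-luciferase fusion protein; higher signal means inhibition of MDM2 E3 ligase activity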
# Target sequence (Q00987 whole entry, looked up, the tested form may be a part): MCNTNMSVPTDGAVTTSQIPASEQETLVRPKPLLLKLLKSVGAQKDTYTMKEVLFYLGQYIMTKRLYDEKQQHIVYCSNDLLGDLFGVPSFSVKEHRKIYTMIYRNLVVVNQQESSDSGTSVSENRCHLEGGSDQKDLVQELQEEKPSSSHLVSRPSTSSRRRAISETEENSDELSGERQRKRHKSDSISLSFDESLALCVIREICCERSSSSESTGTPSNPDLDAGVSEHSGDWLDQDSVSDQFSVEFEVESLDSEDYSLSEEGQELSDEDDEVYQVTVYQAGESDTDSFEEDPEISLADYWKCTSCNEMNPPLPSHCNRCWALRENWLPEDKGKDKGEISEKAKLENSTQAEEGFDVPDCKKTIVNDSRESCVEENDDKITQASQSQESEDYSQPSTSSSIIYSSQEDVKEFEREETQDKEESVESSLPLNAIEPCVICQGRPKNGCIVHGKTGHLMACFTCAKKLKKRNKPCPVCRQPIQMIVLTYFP
#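 Material: Stable MDM2–luciferase fusion reporter cells | Amount: 2000 cells seeded into each well | Dosing: One concentration, 5 µM, with 0.2% DMSO | Incubation: 4 h cell settling then 2 h compound exposure, 37 °C | Measured by: Luciferase luminescence | Read-out basis: % enhancement relative to plate controls after blank subtraction | Benchmarks: Control and blank well means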
# An asterisk follows results filed as active; nt = no result given.
SMILES,APP 5'UTR act,NF-kB neuron act,STAT1 activator,PERK inhibitor,AHR activator,MDM2 E3 inh
CCn1nnnc1SCC(=O)NC1Cc2ccccc2C1,nt,nt,nt,0.2,0.1,-14.7
Cc1c(-c2nc3ccccc3[nH]2)cnn1C,nt,nt,nt,nt,-1.1,nt
COc1cccc(N(C(=O)Cn2nnc(-c3ccc(Cl)cc3)n2)C(C(=O)NCC2CCCO2)c2ccc(C)cc2)c1 (stereo unspecified),-5.4,1.34,100.2,0.2,4.2,-2.8
Cc1cccc2cc3c(N)c(C(=O)Nc4ccc(N5CCOCC5)cc4)sc3nc12,15.8,0.39,96.6,0.4,33.5,-7.2
O=C(CCc1ccccc1)Nc1ccc(NC(=O)c2ccco2)cc1,3.0,1.18,107.0,0.4,-0.3,-11.6
c1ccc(-c2cn3c4c(sc3n2)CCCC4)cc1,87.8,1.61,75.4,-0.8,65.8*,-95.6
CCn1cc(C(=O)O)c(=O)c2cc(S(=O)(=O)N(C)C)ccc21,-8.5,1.1,97.6,3.2*,0.7,-12.6
Oc1[nH]c2ccc(Br)cc2c1N=Nc1ccc(C(F)(F)F)cn1,-9.8,1.03,89.5,0.5,64.4*,-6.0
Cc1ccc(CSC2=NCCN2C(=O)c2ccc(S(=O)(=O)N(C)C)cc2)cc1,4.6,1.26,91.4,0.8,-1.4,-23.4
COc1ccc(C)cc1Nc1nc(N)c2ccccc2n1,nt,nt,nt,nt,-6.8,nt
Cc1ccc(C(=O)c2nc(C(=O)NCCO)nc3ccccc23)cc1,nt,nt,nt,nt,47.8*,nt
O=C(O)c1ccccc1-c1csc(-c2ccccc2)n1,6.3,1.7,116.2,-0.5,4.8,3.2
O=C(N/N=C/c1ccncc1)c1ccc(COc2cccc3cccnc23)cc1,-15.6,0.66,101.1,-0.1,9.1,-25.9
O=C(Nc1ccc(Cl)c(-c2nc3ccccc3[nH]2)c1)c1cccnc1,0.1,0.66,101.8,-0.7,51.8*,-4.4
O=C(NCc1ccco1)C(=O)c1cn(CC(=O)N2CCCCC2)c2ccccc12,-11.4,1.03,100.8,0.1,3.2,17.7
Brc1ccc(-c2csc(N3CCCCCC3)n2)cc1,nt,nt,nt,nt,-10.4,nt
O=C(/C=C/c1ccccc1Cl)c1ccccc(=O)c1O,10.2,26*,85.1,0.0,-0.1,10.2
COc1ccc(-c2nnc(SCC(=O)c3cccs3)o2)cc1,72.4,3.69*,134.2*,-1.0,24.4,-60.6
CC(=O)Nc1ccccc1NC(=O)C/C(C)=N/NC(=O)c1ccccn1,103.5,1.36,131.1*,1.8,8.4,-1.9
N#C/C(=C\c1cccnc1)C(=O)NC1CCCCC1,-11.9,1.1,95.8,1.6,-2.3,-6.4
CCOC(=O)c1cnc(SCC(=O)c2ccc(C)cc2)nc1N,11.6,1.29,103.1,1.7,0.6,-9.9
CC(C)(C)C1CCC(=NNC(=O)c2ccccc2-n2cccc2)CC1 (stereo unspecified),9.3,0.93,100.2,1.0,70.5*,-7.8
Cc1ccc(-n2c(C)nn(CCOc3ccccc3)c2=O)cc1,58.0,2.23,133.5*,0.6,11.3,-3.8
Cc1ccc(-c2cc(C(=O)N3CCOCC3)no2)cc1,nt,nt,nt,nt,-0.9,nt
CNC(=O)c1cc2c(s1)-c1ccccc1CC2,18.0,1.97,144.0*,1.9,74.6*,-4.1
SMILES,APP 5'UTR act,NF-kB neuron act,STAT1 activator,PERK inhibitor,AHR activator,MDM2 E3 inh
CN1CCC(=O)N(CCSc2ccc(Br)cc2)CC1,nt,nt,nt,nt,3.8,9.5
Cn1cc(/C=C2\SC(=O)NC2=S)c2ccccc21,-2.4,0.77,102.2,1.0,47.2*,-15.7
Cc1noc(C)c1COc1ccccc1C(=O)N(C)Cc1ccc(C(C)(C)C)cc1,nt,nt,nt,nt,1.1,nt
NS(=O)(=O)c1ccc(N=Nc2c(O)ccc3ccccc23)cc1,-9.2,0.96,132.5*,-0.8,4.3,-25.2
CCn1c(=O)c2c(nc(SCC(=O)NC3CCCC3)n2C)n(C)c1=O,nt,nt,nt,nt,-0.6,nt
O=C1c2ccccc2C(=O)N1CCCCN(C(=O)c1cccc([N+](=O)[O-])c1)c1ccc(Cl)cc1,4.9,0.67,96.8,0.1,72.2*,-8.5
Cc1ccc2nc(SCC(=O)c3c[nH]c4ccccc34)[nH]c2c1,-1.8,1.1,97.5,-0.3,46.1,-7.0
O=C(NCc1cccnc1)c1ccc(-c2ccc(Cl)cc2)o1,0.7,1.06,112.1,0.6,37.2,2.1
Cc1ccc(NC(=O)CCC2CC(C)(C)OC2=O)cc1 (stereo unspecified),12.1,1.05,102.9,0.4,6.3,31.2*
N#CC1(c2ccc(NC(=O)c3ccccc3)cc2)CCCC1,108.4,2.96,147.2*,0.7,32.8,-56.5
Cc1nc(SCC(=O)Nn2c(-c3ccccc3)nc3ccccc3c2=O)n[nH]1,5.1,1.13,97.5,0.3,74.2*,-4.3
c1ccc(-c2csc(Nc3nc(N4CCOCC4)nc(N4CCOCC4)n3)n2)cc1,-11.3,1.05,114.2,-0.3,5.4,-13.8
CCCc1ccc(OCc2ccc(C(=O)NN)o2)c(OC)c1,nt,nt,nt,nt,55.6*,nt
Cc1ccc(-c2nc(N/N=C/c3ccncc3)c3ccccc3n2)cc1,31.4,2.44,28.7,-1.5,64.3*,-29.4
CCOC(=O)c1nnc(-c2ccccc2)nc1N1CCSCC1,-4.7,1,94.0,1.0,39.9,12.4
O=C1C(c2ccncc2)=C(O)c2ccccc21,159.8*,3.49*,101.2,0.7,-1.0,-19.9
COc1c(/C=N/Nc2nc(N3CCCCC3)nc(N3CCCCC3)n2)cccc1[N+](=O)[O-],-4.5,1.17,101.1,-0.8,0.6,5.8
O=C(Oc1ccccc1/C=C\C(=O)c1cc2ccccc2o1)c1cccc(F)c1,76.3,4*,102.5,0.8,70.0*,-4.0
O=C(CNc1ccccc1)N/N=C/c1c[nH]c2ccccc12,-8.4,0.76,107.1,0.6,50.4*,-5.2
Cc1ccc(-c2nc3ccccc3s2)cc1NC(=S)NC(=O)c1ccccc1,178.1*,6.82*,105.7,1.0,3.5,8.1
S=c1[nH]c(-c2ccccc2)cn1/N=C/c1cccc2ccccc12,17.3,2.09,104.8,0.7,99.0*,2.7
Cc1cc2nn(-c3ccccc3)nc2cc1NC(=O)c1cccs1,28.6,2.08,142.7*,-1.0,68.4*,-31.0
c1ccc(N2CC3CCc4ccccc4C3=N2)cc1 (stereo unspecified),nt,nt,nt,0.7,56.5*,-7.9
COc1cccc(N=c2oc3ccc(OC)cc3cc2-c2nc3ccccc3[nH]2)c1,89.9,3.08,134.8*,-2.4,53.1*,-3.6
CCC(=O)Nc1nc2ccc(NC(C)=O)cc2s1,6.4,1.41,111.0,-0.6,75.8*,-17.0
Cn1c(SCc2ccccc2F)nc2cccnc21,141.1*,3.36*,137.3*,0.0,-2.0,-9.9
